Data as given in ChEMBL document CHEMBL4177542, “A New Combination of a Pleuromutilin Derivative and Doxycycline for Treatment of Multidrug-Resistant Acinetobacter baumannii” (J Med Chem, 2017).

Tests used:
Acinetobacter baumannii [1] = experiment: Synergistic bactericidal activity against multidrug-resistant Acinetobacter baumannii ATCC […] at 60:1 compound to doxycycline ratio […] by resazurin dye based microdilution broth checkerboard method; assay type: functional; conditions: read-out: MBC99.9
[2] = Protein binding in rat plasma at 500 to 5000 ng/ml after 4 hrs by LC/MS analysis; assay type: ADME, cell-free
In short: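 Equilibrium dialysis (MWCO 6000–8000) of Sprague-Dawley rat plasma (lithium heparin) spiked at 500 and 5000 ng/mL, in duplicate, against isotonic phosphate buffer pH 7.4. 4 h at 37 °C, about 100 rpm. Methanol with internal standard, LC-MS. Free fraction = buffer/plasma concentration; reported as % bound. Verapamil as reference.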

Acinetobacter baumannii [3] = experiment: Synergistic antibacterial activity against Acinetobacter baumannii ATCC 19606 at 2:1 compound to doxycycline ratio after 48 hrs by resazurin dye based microdilution broth checkerboard method; assay type: functional; conditions: ATCC 19606 = CIP 70.34 = JCM 6841, 48 h
In short: (§1)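 Checkerboard broth microdilution of drug pairs in tryptic soy broth on mid-log cultures (OD 0.5), 48 h at 37 °C. Growth read by resazurin (pink growth, blue no growth). MBC is blue retained over 4 h, CFU plating where needed. ΣFIC = C_A/MIC_A + C_B/MIC_B, taken at the growth/no-growth interface wells; ΣFIC <0.5 counts as synergy.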

[4] = Efflux ratio of apparent permeability in human Caco2 cells; assay type: ADME, cell-based; conditions: Caco-2
Acinetobacter baumannii [5] = experiment: Antibacterial activity against Acinetobacter baumannii ATCC 19606 infected in C57BL/6 mouse assessed as survival rate at 4 mg/kg, ip administered as single dose measured for 5 days (reference value: <20%); assay type: functional; conditions: ATCC 19606 = CIP 70.34 = JCM 6841, ip, 120 h
In short: (§2)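 C57BL/6 mice (n = 5 per group; 4 untreated controls) infected intraperitoneally with A. baumannii ATCC19606 grown at 37 °C and collected by centrifugation, at a dose giving 75% death. Single intraperitoneal dose (2 to 60 mg/kg) given 1 h after infection. Mice monitored for 5 days, with death as the end point; survival rate recorded.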

Klebsiella pneumoniae = experiment: Synergistic antibacterial activity against Klebsiella pneumoniae ATCC 8047 at 2:1 compound to doxycycline ratio after 48 hrs by resazurin dye based microdilution broth checkerboard method; assay type: functional; conditions: ATCC 8047, 48 h
In short: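 Microdilution broth checkerboard of the compound combined with doxycycline, using the resazurin broth method (48 h, 37 °C, blue = no growth). ΣFIC = C_A/MIC_A + C_B/MIC_B, taken at the growth–no growth interface wells; ΣFIC below 0.5 is scored as synergy. MBC for the fixed-ratio combinations read as the 4 h resazurin endpoint.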

Pseudomonas aeruginosa = experiment: Growth inhibition of Pseudomonas aeruginosa ATCC 27853 at 2:1 compound to doxycycline ratio after 48 hrs by resazurin dye based microdilution method; assay type: functional; conditions: ATCC 27853, 48 h; in short: as §1
Acinetobacter baumannii [6] = experiment: Potentiation of doxycycline-induced antimicrobial activity against Acinetobacter baumannii ATCC 19606 at 0.2 ug/ml in presence of 0.025 ug/ml doxycycline by microdilution broth checkerboard method; assay type: functional, ATCC 19606 = CIP 70.34 = JCM 6841
In short: (§3)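 A. baumannii ATCC 19606 in a broth microdilution checkerboard with doxycycline, 96 concentration combinations. ΣFIC = C_A/MIC_A + C_B/MIC_B, taken for wells at the growth/no-growth interface; ΣFIC <0.5 counts as synergy.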

Acinetobacter baumannii [7] = experiment: Synergistic antibacterial activity against Acinetobacter baumannii ATCC 19606 infected in C57BL/6 mouse assessed as increase in survival rate at compound to doxycycline ratio of 35:1 administered ip as single dose measured for 5 days; assay type: functional; conditions: ATCC 19606 = CIP 70.34 = JCM 6841, ip, 120 h; in short: as §2
Acinetobacter baumannii [8] = experiment: Synergistic bactericidal activity against Acinetobacter baumannii ATCC 19606 at 60:1 compound to doxycycline ratio after 48 hrs by resazurin dye based microdilution broth checkerboard method; assay type: functional; conditions: ATCC 19606 = CIP 70.34 = JCM 6841, 48 h, read-out: MBC99.9; in short: as §1
Acinetobacter baumannii [9] = experiment: Potentiation of doxycycline-induced antimicrobial activity against Acinetobacter baumannii ATCC 19606 at 0.40 ug/ml in presence of 0.05 ug/ml doxycycline by microdilution broth checkerboard method; assay type: functional, ATCC 19606 = CIP 70.34 = JCM 6841; in short: as §3
Acinetobacter baumannii [10] = experiment: Synergistic antibacterial activity against Acinetobacter baumannii ATCC 19606 infected in C57BL/6 mouse assessed as survival rate at compound to doxycycline ratio of 35:1 at 20 mg/kg, ip administered as single dose measured for 5 days (reference value: <20%); assay type: functional; conditions: ATCC 19606 = CIP 70.34 = JCM 6841, ip, 120 h; in short: as §2
Acinetobacter baumannii [11] = experiment: Synergistic antibacterial activity against Acinetobacter baumannii ATCC 19606 infected in C57BL/6 mouse assessed as survival rate at compound to doxycycline ratio of 35:1 at 4 mg/kg, ip administered as single dose measured for 5 days (reference value: <20%); assay type: functional; conditions: ATCC 19606 = CIP 70.34 = JCM 6841, ip, 120 h; in short: as §2
Acinetobacter baumannii [12] = experiment: Potentiation of doxycycline-induced antimicrobial activity against Acinetobacter baumannii ATCC 19606 at 0.20 ug/ml in presence of 0.05 ug/ml doxycycline by microdilution broth checkerboard method; assay type: functional, ATCC 19606 = CIP 70.34 = JCM 6841; in short: as §3
Staphylococcus aureus = experiment: Synergistic bactericidal activity against Staphylococcus aureus ATCC 25923 at 2:1 compound to doxycycline ratio after 48 hrs by resazurin dye based microdilution broth checkerboard method; assay type: functional; conditions: ATCC 25923, 48 h, read-out: MBC99.9; in short: as §1

In the case of `C=C[C@]1(C)C[C@@H](OC(=O)CSC(C)(C)CNC(=O)[C@H](N)C(C)C)[C@]2(C)[C@H](C)CC[C@]3(CC[C@@H](O)[C@H]32)[C@@H](C)[C@@H]1O`, the MBC (Acinetobacter baumannii [1]) is reported as 6.25 µg/mL, the PPB [2] is reported as 76.9% and the MIC (Acinetobacter baumannii [3]) is reported as 0.5 µg/mL. It also gave an efflux ratio [4] of 5, a survival at 4 mg/kg (Acinetobacter baumannii [5]) of 80% and an MIC (Klebsiella pneumoniae) of 0.78 µg/mL. For the same molecule, the MIC (Pseudomonas aeruginosa) was 6.25 µg/mL, the “fractional inhibitory concentration index (FICI)” value (Acinetobacter baumannii [6]) was 0.16 and the ED50 (Acinetobacter baumannii [7]) was under 2 mg/kg. The MBC (Acinetobacter baumannii [8]) was 2 µg/mL, the “fractional inhibitory concentration index (FICI)” value (Acinetobacter baumannii [9]) was 0.31 and the survival at 20 mg/kg (Acinetobacter baumannii [10]) was 100%. For the same molecule, the survival at 4 mg/kg (Acinetobacter baumannii [11]) was 100%, the “fractional inhibitory concentration index (FICI)” value (Acinetobacter baumannii [12]) was 0.28 and the MBC (Staphylococcus aureus) was 25 µg/mL.
